In ChEMBL document CHEMBL1155465, “"Viologen" dendrimers as antiviral agents: the effect of charge number and distance” (J Med Chem, 2010):
pEC50: −log10 of the molar value. ≈ marks a conversion by molar mass, not a printed value.

Key:
[1] = system: Human immunodeficiency virus 1; experiment: Antiviral activity against HIV1 3B infected in human MT4 cells assessed as time-of-addition prolongation at 2 ug/ml after 31 hrs post infection by ELISA; type: functional
Procedure, shortened: (§1)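 Time-of-addition: MT-4 cells infected with HIV-1 IIIB at moi 0.5 for a 1 h adsorption, then plated at 45000 cells/well at 37 °C. Compound added at 0, 1, 2, 3, 4, 5, 6, 7, 8, 24 or 25 h post-infection. Supernatant p24 antigen measured by ELISA at 31 h post-infection.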

[2] = system: Human immunodeficiency virus 1; experiment: Antiviral activity against HIV1 3B infected in human A72 Jurkat cells assessed as inhibition of GFP expression after 48 hrs by flow cytometry; type: functional, organism-based; settings: Human immunodeficiency virus 1, 3B
Procedure, shortened: (§2)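 Acutely infected A72 Jurkat cells. EC50 (μg/mL) is the concentration giving 50% inhibition of GFP expression relative to drug-free infection. CC50 is 50% reduction in cell viability. SI = CC50/EC50. Mean ± SD of ≥2 experiments.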

[3] = system: Human immunodeficiency virus 2; experiment: Antiviral activity against HIV2 ROD infected in human A72 Jurkat cells assessed as inhibition of GFP expression after 48 hrs by flow cytometry; type: functional, organism-based; settings: Human immunodeficiency virus 2, ISOLATE ROD; procedure, shortened: as §2
[4] = system: Human immunodeficiency virus 1; experiment: Antiviral activity against HIV1 NL4-3 infected in human A72 Jurkat cells assessed as inhibition of GFP expression after 48 hrs by flow cytometry; type: functional, organism-based; settings: Human immunodeficiency virus 1, NL4-3, Jurkat; procedure, shortened: as §2
[5] = system: Human immunodeficiency virus; experiment: Antiviral activity against AZT-resistant HIV infected in human A72 Jurkat cells assessed as inhibition of GFP expression after 48 hrs by flow cytometry; type: functional, organism-based; settings: Human immunodeficiency virus 1, Jurkat; procedure, shortened: as §2
[6] = system: Human immunodeficiency virus; experiment: Antiviral activity against HIV S056 infected in human A72 Jurkat cells assessed as inhibition of GFP expression after 48 hrs by flow cytometry; type: functional, organism-based; settings: Human immunodeficiency virus 1, S056, Jurkat; procedure, shortened: as §2
[7] = system: Human immunodeficiency virus; experiment: Antiviral activity against HIV S067 infected in human A72 Jurkat cells assessed as inhibition of GFP expression after 48 hrs by flow cytometry; type: functional, organism-based; settings: Human immunodeficiency virus 1, S067, Jurkat; procedure, shortened: as §2
[8] = system: Human immunodeficiency virus; experiment: Antiviral activity against HIV S07 infected in human A72 Jurkat cells assessed as inhibition of GFP expression after 48 hrs by flow cytometry; type: functional, organism-based; settings: Human immunodeficiency virus 1, S07, Jurkat; procedure, shortened: as §2
[9] = Cytotoxicity against human Jurkat A72 cells by MTT assay; type: cell-based; procedure, shortened: as §2
[10] = Selectivity index, ratio of CC50 for human Jurkat A72 cells to EC50 for HIV1 3B; type: toxicity, cell-based; procedure, shortened: as §2
[11] = system: Human immunodeficiency virus 1; experiment: Antiviral activity against HIV1 3B infected in human MT4 cells assessed as time-of-addition prolongation at 0.5 ug/ml after 31 hrs post infection by ELISA; type: functional; procedure, shortened: as §1
[12] = system: Human immunodeficiency virus 1; experiment: Antiviral activity against HIV1 3B infected in human MT4 cells after 5 days by MTT assay; type: functional, organism-based; settings: Human immunodeficiency virus 1, 3B, MT4, 120 h
Procedure, shortened: (§3)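 MT-4 cells in RPMI 1640 with 10% heat-inactivated FCS, 2 mM L-glutamine, 0.1% bicarbonate and gentamicin, seeded at 6 × 10⁵ cells/mL final with virus or mock infection. Viability read by MTT after 5 days at 540 and 690 nm, using the median OD of three wells. CC50 is 50% loss of mock-infected OD540. EC50 is 50% inhibition of virus-induced CPE. SI = CC50/EC50. Mean ± SD of ≥2 experiments.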

[13] = system: Human immunodeficiency virus 2; experiment: Antiviral activity against HIV2 ROD infected in human MT4 cells after 5 days by MTT assay; type: functional, organism-based; settings: Human immunodeficiency virus 2, ISOLATE ROD, MT4, 120 h; procedure, shortened: as §3
[14] = system: Simian immunodeficiency virus; experiment: Antiviral activity against SIV MAC251 infected in human MT4 cells after 5 days by MTT assay; type: functional, organism-based; settings: MAC251, MT4, 120 h; procedure, shortened: as §3
[15] = Cytotoxicity against human MT4 cells after 5 days by MTT assay; type: cell-based; procedure, shortened: as §3
[16] = Selectivity index, ratio of CC50 for human MT4 cells to EC50 for HIV1 3B; type: toxicity, cell-based; settings: read-out: Ratio CC50/EC50; procedure, shortened: as §3
[17] = system: Human immunodeficiency virus 1; experiment: Antiviral activity against HIV1 3B infected in human PBMC assessed as inhibition of viral p24 antigen production by ELISA; type: functional, organism-based; settings: Human immunodeficiency virus 1, 3B
Procedure, shortened: (§4)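 PBMCs infected with HIV-1 IIIB and cultured with a range of compound concentrations. EC50 is 50% inhibition of supernatant p24 core antigen (ELISA) relative to drug-free culture. CC50 is 50% reduction in cell viability. SI = CC50/EC50. Mean ± SD of ≥2 experiments.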

[18] = Cytotoxicity against human PBMC after 5 days by MTT assay; type: cell-based; procedure, shortened: as §4
[19] = Selectivity index, ratio of CC50 for human PBMC to EC50 for HIV1 3B; procedure, shortened: as §4
[20] = system: Human immunodeficiency virus 1; experiment: Antiviral activity against HIV1 3B infected in human MT4 cells assessed as time-of-addition prolongation at 100 ug/ml after 31 hrs post infection by ELISA; type: functional; procedure, shortened: as §1
[21] = system: Human immunodeficiency virus 1; experiment: Antiviral activity against HIV1 NL4-3 pseudotyped with VSV-G envelope infected in human C8166 cells assessed as inhibition of GFP expression after 48 hrs by flow cytometry; type: functional, organism-based
Procedure, shortened: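 VSV-G-pseudotyped (env-deficient) GFP-encoding NL4.3 taken from transfection supernatant at 60 h and clarified at 450g for 10 min. Used to infect 3 × 10⁴ C8166 cells (RPMI 1640, 10% FCS) with graded compound concentrations. GFP expression read by flow cytometry 48 h post-infection, with the no-compound infection control set as 100%.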

Human alphaherpesvirus 1 [22] = experiment: Antiviral activity against HSV1 KOS infected in human E6SM cell assessed as inhibition of virus-induced cytopathicity; type: functional, organism-based; settings: Human alphaherpesvirus 1, KOS
Human alphaherpesvirus 2 = experiment: Antiviral activity against HSV2 G infected in human E6SM cell assessed as inhibition of virus-induced cytopathicity; type: functional, organism-based; settings: Human alphaherpesvirus 2, strain G
Vaccinia virus = experiment: Antiviral activity against Vaccina virus infected in human E6SM cell assessed as inhibition of virus-induced cytopathicity; type: functional, organism-based; settings: Orthopoxvirus vaccinia
[23] = system: Vesicular stomatitis virus; experiment: Antiviral activity against VSV infected in human E6SM cell assessed as inhibition of virus-induced cytopathicity; type: functional, organism-based
Human alphaherpesvirus 1 [24] = experiment: Antiviral activity against TK-deficient acyclovir-resistant HSV1 KOS infected in human E6SM cell assessed as inhibition of virus-induced cytopathicity; type: functional, organism-based; settings: Human alphaherpesvirus 1, KOS
[25] = system: Vesicular stomatitis virus; experiment: Antiviral activity against VSV infected in human HeLa cell assessed as inhibition of virus-induced cytopathicity; type: functional, organism-based
[26] = system: Respiratory syncytial virus; experiment: Antiviral activity against RSV infected in human HeLa cell assessed as inhibition of virus-induced cytopathicity; type: functional, organism-based
[27] = Cytotoxicity against human E6SM cells by MTT assay; type: cell-based
[28] = Cytotoxicity against human HeLa cells by MTT assay; type: cell-based
Human respirovirus 3 = experiment: Antiviral activity against Parainfluenza virus 3 infected in african green monkey Vero cells assessed as inhibition of virus-induced cytopathicity; type: functional, organism-based; settings: Human respirovirus 3, Vero
Reovirus sp. = experiment: Antiviral activity against Reovirus infected in african green monkey Vero cells assessed as inhibition of virus-induced cytopathicity; type: functional, organism-based
Sindbis virus = experiment: Antiviral activity against Sindbis virus infected in african green monkey Vero cells assessed as inhibition of virus-induced cytopathicity; type: functional, organism-based
Punta Toro virus = experiment: Antiviral activity against Punta Toro virus infected in african green monkey Vero cells assessed as inhibition of virus-induced cytopathicity; type: functional, organism-based
[29] = Cytotoxicity against african green monkey Vero cells by MTT assay; type: cell-based; settings: chlorocebus sabaeus
[30] = system: Human immunodeficiency virus; experiment: Antiviral activity against HIV SO6141 infected in human MT4 cells after 5 days by MTT assay; type: functional, organism-based; settings: Human immunodeficiency virus 1, SO6141, MT4, 120 h; procedure, shortened: as §3

Cc1ccnc2c1NC(=O)c1cccnc1N2C1CC1 [NEVIRAPINE]
Time [1]: 10 h | EC50 [2]: 0.008 µg/mL (≈ 0.03 µM) | EC50 [3]: > 2 µg/mL | EC50 [4]: 0.008 µg/mL (≈ 0.03 µM) | EC50 [5]: 0.005 µg/mL (≈ 0.0188 µM) | EC50 [6]: < 0.2 µg/mL | EC50 [7]: 0.016 µg/mL (≈ 0.0601 µM) | EC50 [8]: 0.012 µg/mL (≈ 0.0451 µM) | CC50 [9]: > 2 µg/mL | selectivity ratio [10]: > 250

Cc1cn([C@H]2C[C@H](N=[N+]=[N-])[C@@H](CO)O2)c(=O)[nH]c1=O [ZIDOVUDINE]
Time [11]: 5 h

CC[n+]1ccc(-c2cc[n+](Cc3cc(Cc4ccc(-c5cc[n+](Cc6cc(C[n+]7ccc(-c8cc[n+](Cc9cc(C[n+]%10ccc(-c%11cc[n+](CC)cc%11)cc%10)cc(C[n+]%10ccc(-c%11cc[n+](CC)cc%11)cc%10)c9)cc8)cc7)cc(C[n+]7ccc(-c8cc[n+](Cc9cc(C[n+]%10ccc(-c%11cc[n+](CC)cc%11)cc%10)cc(C[n+]%10ccc(-c%11cc[n+](CC)cc%11)cc%10)c9)cc8)cc7)c6)cc5)cc4)cc(C[n+]4ccc(-c5cc[n+](CC)cc5)cc4)c3)cc2)cc1.F[P-](F)(F)(F)(F)F.F[P-](F)(F)(F)(F)F.F[P-](F)(F)(F)(F)F.F[P-](F)(F)(F)(F)F.F[P-](F)(F)(F)(F)F.F[P-](F)(F)(F)(F)F.F[P-](F)(F)(F)(F)F.F[P-](F)(F)(F)(F)F.F[P-](F)(F)(F)(F)F.F[P-](F)(F)(F)(F)F.F[P-](F)(F)(F)(F)F.F[P-](F)(F)(F)(F)F.F[P-](F)(F)(F)(F)F.F[P-](F)(F)(F)(F)F.F[P-](F)(F)(F)(F)F.F[P-](F)(F)(F)(F)F.F[P-](F)(F)(F)(F)F
pEC50 [12]: 6.59 | pEC50 [13]: < 4.71 | pEC50 [14]: 6.34 | CC50 at 120 h [15]: 19.7 µM | selectivity ratio [16]: 75.8 | EC50 [17]: 1.62 µg/mL | CC50 at 120 h [18]: 4.04 µg/mL | Ratio CC50/EC50 [19]: 2.5 | Time [20]: 1 h | inhibition [21]: Dose-dependent effect | EC50 [2]: 0.685 µg/mL | EC50 [3]: 21.5 µg/mL | EC50 [4]: < 0.2 µg/mL | EC50 [5]: 5.9 µg/mL | EC50 [6]: < 2 µg/mL | EC50 [7]: < 0.2 µg/mL | EC50 [8]: < 0.2 µg/mL | CC50 [9]: 102 µg/mL | selectivity ratio ([10]; read-out: Ratio CC50/EC50): 149 | EC50 (Human alphaherpesvirus 1 [22]): 2 µg/mL | EC50 (Human alphaherpesvirus 2): 10 µg/mL | EC50 (Vaccinia virus): > 50 µg/mL | EC50 [23]: > 50 µg/mL | EC50 (Human alphaherpesvirus 1 [24]): 10 µg/mL | EC50 [25]: > 50 µg/mL | EC50 [26]: 50 µg/mL | MCC [27]: > 50 µg/mL | MCC [28]: > 50 µg/mL | EC50 (Human respirovirus 3): > 50 µg/mL | EC50 (Reovirus sp.): > 50 µg/mL | EC50 (Sindbis virus): > 50 µg/mL | EC50 (Punta Toro virus): > 50 µg/mL | MCC [29]: > 50 µg/mL | pEC50 [30]: ≤ 5.81
